Compounds with a hit are over-represented: about 2.4% of the library has one in this group of screens.
Rtt109 Vps75 = blocks Candida albicans Rtt109/Vps75 acetyltransferase activity | AID 540336 | inhibition, % at 34.9 µM | Q5AAJ8 | 330,000 tested, 0.16% active | purified Rtt109/Vps75, ThioGlo CoA-SH fluorescence, 4 h;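 active = inhibition of at least 50% in every replicate; inconclusive = best replicate reaches 50% inhibition but some replicates fall short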
Target sequence (Q5AAJ8 whole entry, looked up): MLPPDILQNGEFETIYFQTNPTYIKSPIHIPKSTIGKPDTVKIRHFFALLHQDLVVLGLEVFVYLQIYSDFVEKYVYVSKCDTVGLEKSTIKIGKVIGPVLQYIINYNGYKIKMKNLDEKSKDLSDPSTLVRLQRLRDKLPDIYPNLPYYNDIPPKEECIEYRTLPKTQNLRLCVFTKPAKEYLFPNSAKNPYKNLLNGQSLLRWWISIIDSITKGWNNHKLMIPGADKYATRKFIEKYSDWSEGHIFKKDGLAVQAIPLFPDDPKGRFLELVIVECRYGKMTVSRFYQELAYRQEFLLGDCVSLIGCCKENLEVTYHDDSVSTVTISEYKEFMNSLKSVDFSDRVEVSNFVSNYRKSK
miR122 inh = miR-122 inhibition in Huh7 cells. 340,000 tested, 0.3% active. Huh7 miR-122 Renilla luciferase sensor, 48 h; neutral wells = 0, positive control = 100. AID 602342. activation (reporter increase), % at 12.5 µM;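 active = mean replicate activation score at least 90 and every replicate individually at or above 90; inconclusive = only one of the two criteria met; inactive = neither criterion met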;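 also: higher luciferase means less miR-122 activity so hits act as miR-122 inhibitors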
GSIS activator = GLuc luminescence reporter in INS-1E cells, primary screen for activators of glucose-dependent secretion of insulin. INS-1E GLuc reporter insulin secretion, 2-3 h. activation, % at 16.6 µM. 370,000 tested, 0.61% active. AID 743287;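 active = lowest replicate activation of at least 40%, so every replicate reaches that level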
dFosB activator = activators of mouse delta FosB homodimer; P13346; purified delta FosB, TAMRA-CDK5 oligo fluorescence polarization; percent of positive-control signal above neutral wells; activation, % at 25 µM; 340,000 tested, 0.99% active; AID 493131;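 active = mean activation above about 17%, with every replicate also reaching it, limit read from the data, passing the limit was not always enough; inconclusive = only one of the two conditions met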
Target sequence (P13346 whole entry, looked up): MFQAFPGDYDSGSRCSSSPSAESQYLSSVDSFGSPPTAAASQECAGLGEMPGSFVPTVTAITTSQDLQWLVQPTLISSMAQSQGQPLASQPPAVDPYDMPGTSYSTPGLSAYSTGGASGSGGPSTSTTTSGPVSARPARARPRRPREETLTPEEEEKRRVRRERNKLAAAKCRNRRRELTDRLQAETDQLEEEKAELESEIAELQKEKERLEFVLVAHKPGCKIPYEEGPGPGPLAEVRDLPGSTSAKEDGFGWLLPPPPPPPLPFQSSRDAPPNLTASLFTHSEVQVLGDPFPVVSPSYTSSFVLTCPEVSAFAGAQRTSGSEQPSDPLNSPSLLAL
Env fusion inh = HIV envelope-mediated fusion inhibition; HeLa-JRFL Env/CEM21 cell fusion, luciferase; inhibition, % at 12.3 µM; 360,000 tested, 1.1% active;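 active = mean replicate inhibition score of at least 50 and every replicate individually at or above 50; inconclusive = only one of the two criteria met; inactive = mean below 50 and not all replicates reaching 50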
Cneo AK release = causes C. neoformans cell lysis | adenylate kinase release luminescence, 4 h; normalised: neutral wells 0, clomiphene wells 100 | lysis activity, % at 15 µM | 360,000 tested, 0.2% active | AID 651654;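 active = mean lysis activity across replicates of at least 80%, whatever share of replicates individually reach that level; inactive = mean lysis activity below 80%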
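Schedule: static 4 h at 37 °C with compound, 1 h detection; system: C. neoformans cells; benchmarks: Clomiphene as positive control; buffer or medium: fresh YPD medium; measure: luminescence rise reflecting yeast cell lysis; measured by: luminescent adenylate kinase detection reagent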
Of the large screens only hits and unclear results are named; the others gave an inactive call; [ ] = remark or other dose.

O=C(/C=C/c1ccc(Cl)c([N+](=O)[O-])c1)Nc1ccc(NC(=O)c2ccco2)cc1	none (no result: Cneo AK release)
CCCNC(=O)N1CCC2(CC1)CN(C(=O)COC)[C@@H](CO)c1c2c2ccc(OC)cc2n1C	none (no result: Rtt109 Vps75, miR122 inh, dFosB activator, Env fusion inh, Cneo AK release)
C/C=C/c1cnc2c(c1)C(=O)N([C@@H](C)CO)C[C@H](C)[C@@H](CN(C)C(=O)C1CCCCC1)O2	none (no result: Rtt109 Vps75, dFosB activator)
CCN(CC)CCn1c(=N)n(CCOc2ccccc2)c2ccccc21	Env fusion inh 56
Cc1ccc(-c2cc(C(=O)NCc3cnn(C)c3)c3cc(Br)ccc3n2)cc1	GSIS activator 335 (no result: Env fusion inh)
CC[C@]12C(=O)N(C)C[C@H]([C@@H]3C(=O)N(Cc4ccccc4)C(=O)[C@@H]31)N2C(=O)c1ccc(C(C)(C)C)cc1	Env fusion inh 57.5
C[C@H]1CN([C@@H](C)CO)C(=O)CCCn2cc(nn2)CO[C@@H]1CN(C)Cc1ccc(C(F)(F)F)cc1	Cneo AK release 82 (no result: Rtt109 Vps75, dFosB activator)
CC(=O)c1c(C)[nH]c(C(=O)NC2CCCCC2)c1C	none (no result: GSIS activator, Env fusion inh)
COC(=O)c1c(NC(C)=O)sc(Cc2ccccc2)c1C	miR122 inh 153.4 (no result: GSIS activator)
O=C(Nc1ccc(Br)cc1)c1cc2ccccn2n1	GSIS activator 54 (no result: miR122 inh)
CCNC(=O)/C=C1\NC(C)(C)Cc2c1ccc1ccccc21	none (no result: Env fusion inh)
Nc1ncc(Br)cc1S(=O)(=O)NC1CCCCC1	miR122 inh 126
C[C@H](CO)N1C[C@H](C)[C@H](CN(C)C)Oc2cc(C#Cc3cccnc3)ccc2S1(=O)=O	none (no result: Rtt109 Vps75, dFosB activator)
COc1ccccc1-c1ocnc1C(=O)Nc1ccc(N2CCOCC2)cc1N1CCOCC1	none
Cc1cc(NC(=O)CSCC(=O)N(c2ccc(F)cc2)C(C(=O)NC2CCCCC2)c2ccc(O)c(O)c2)no1 (configuration not stated)	Env fusion inh inconclusive
CO[C@@H]1CN(C)C(=O)c2ccc(NC(=O)C3CC3)cc2OC[C@@H](C)N(C(=O)c2ccccc2F)C[C@H]1C	none (no result: Rtt109 Vps75, dFosB activator)
CO[C@@H](CN(C)Cc1cc(F)ccc1F)[C@H](C)CN([C@@H](C)CO)S(=O)(=O)c1ccc(F)cc1	none (no result: Rtt109 Vps75, miR122 inh, dFosB activator)
O=C(NNC(=O)c1ccccc1O)c1cc2ccccc2o1	none
CC1(C)Cc2c(ccc3ccccc23)C(=O)N1	Env fusion inh 80 (no result: GSIS activator)
CCOc1ccc(CCNC(=O)COC(=O)c2cccnc2OCC)cc1OCC	GSIS activator 61 (no result: Cneo AK release)
Cc1c(Cc2ccccc2)sc(NC(=O)C(C)(C)C)c1C(N)=O	GSIS activator 46.0 (no result: miR122 inh, Cneo AK release)
O=C(c1sccc1-c1ccccc1)N1CCN(S(=O)(=O)c2ccccc2F)CC1	Env fusion inh 66
Cc1ccc(S(=O)(=O)N(C)C[C@H]2Oc3ccc(NC(=O)Nc4ccc5c(c4)OCO5)cc3C(=O)N([C@@H](C)CO)C[C@H]2C)cc1	none (no result: Rtt109 Vps75, dFosB activator)
Cc1ccc(S(=O)(=O)N(C)C[C@@H]2Oc3ccc(NC(=O)C4CCCCC4)cc3CC(=O)N([C@@H](C)CO)C[C@@H]2C)cc1	Env fusion inh 79[16.7 µM] (no result: Rtt109 Vps75, dFosB activator)
COc1ccccc1S(=O)(=O)N[C@H]1CC[C@H](CC(=O)N2CCN(C)CC2)O[C@H]1CO	Env fusion inh 62[16.7 µM] (no result: Rtt109 Vps75, dFosB activator)
C[C@H]1CCCCO[C@@H](CN(C)C(=O)c2ccccc2)[C@@H](C)CN([C@@H](C)CO)C(=O)c2cc(NC(=O)c3ccncc3)ccc2O1	Cneo AK release 86 (no result: Rtt109 Vps75, dFosB activator)
C[C@@H]1CCCCO[C@H](CN(C)C(=O)c2ccccc2)[C@H](C)CN([C@@H](C)CO)C(=O)c2cc(NC(=O)Nc3ccc(C(F)(F)F)cc3)ccc2O1	none (no result: Rtt109 Vps75, dFosB activator)
COC(=O)c1sccc1NC(=O)COc1ccc(C)cc1	none (no result: Cneo AK release)
COc1cccc(-c2ccc3c(c2)[C@H]2[C@H](CCN2C(=O)Cc2ccncc2)[C@H](CO)N3C)c1	Cneo AK release 91 (no result: Rtt109 Vps75, dFosB activator, Env fusion inh)
CC(C)c1nnc(NC(=O)Cc2cccs2)s1	none
C[C@H]1CN([C@@H](C)CO)C(=O)c2cc(C#CCc3ccccc3)cnc2O[C@@H]1CN(C)C(=O)C1CC1	GSIS activator 72 (no result: Rtt109 Vps75, dFosB activator)
CCOc1ccc(CCNC(=O)CCNC(=O)c2ccco2)cc1OCC	GSIS activator 92
COc1ccc2c3c(n(C)c2c1)[C@@H](CO)N(C(=O)C1CC1)CC31CN(C)C1	none (no result: Rtt109 Vps75, miR122 inh, dFosB activator, Env fusion inh, Cneo AK release)
O=C(c1ccc2c(c1)OCO2)N1CC[C@@H]2[C@H]1c1cc(-c3ccc(F)cc3)ccc1N[C@@H]2CO	none (no result: Rtt109 Vps75, dFosB activator, Env fusion inh)
CCCCCCCCN1C(=O)[C@@H](CC(=O)N2CCN(C(=O)C3CC3)CC2)C[C@@]2(C(=O)OC)C1=C[C@H](C1CCCC1)O[C@@H]2C	GSIS activator 71.8, Env fusion inh inconclusive (no result: Rtt109 Vps75, miR122 inh, dFosB activator, Cneo AK release)
C=CCc1ccccc1Oc1cc(OC)nc(N)n1	GSIS activator 63
CCC1CCCCN1CCCNC(=O)C1CCC(=O)N1Cc1ccc(C)cc1 (configuration not stated)	dFosB activator 16 (no result: GSIS activator, Env fusion inh)
COc1cccc(-c2ccc3c(c2)[C@H]2[C@H](CCN2C(=O)c2cccc(F)c2)[C@H](CO)N3)c1	none (no result: Rtt109 Vps75, dFosB activator, Env fusion inh)
O=C(Nc1ccc(Br)cc1)c1ccc(F)c(S(=O)(=O)N2CCN(c3ccccn3)CC2)c1	none (no result: miR122 inh, Cneo AK release)
C[C@H]1CCCCO[C@@H](CN(C)C(=O)c2ccccc2)[C@@H](C)CN([C@@H](C)CO)C(=O)c2cc(NC(=O)Nc3ccc(C(F)(F)F)cc3)ccc2O1	Env fusion inh 68[16.7 µM] (no result: Rtt109 Vps75, dFosB activator)
Cc1ccc2[nH]c(CNC(=O)C3CCCCC3)cc2c1	miR122 inh 135.1
CCOC(=O)c1c(NC(=O)c2ccco2)sc2c1CCCC2	none (no result: GSIS activator)
CSc1cccc(NS(=O)(=O)c2ccccc2)c1	none (no result: GSIS activator, Env fusion inh)
Cc1nn(Cc2c(F)c(F)c(F)c(F)c2F)c(C)c1NC(=O)c1ccc(COc2ccc(Cl)cc2Cl)o1	Env fusion inh 67.8 (no result: miR122 inh, Cneo AK release)
CCOC(=O)N1CCN(S(=O)(=O)c2ccc(C(=O)NNc3nc4c(C)cc(C)cc4s3)cc2)CC1	none (no result: Rtt109 Vps75, GSIS activator, dFosB activator)
